The source of these data is ChEMBL document CHEMBL4665798, “Novel Human Urate Transporter 1 Inhibitors as Hypouricemic Drug Candidates with Favorable Druggability” (J Med Chem, 2020).

The first assay concerns Mus musculus. As to the kind of experiment: Hypouricemic activity in Kunming mouse model of xanthine/potassium oxonate-induced acute hyperuricemia assessed as decrease in serum uric acid level at 2 mg/kg administered 3 hrs prior to xanthine/potassium oxonate and measured after 6 hrs relative to control. In kind it is functional. More on the design: scale not given: the % may be the effect or the level left. The note with it: time 9 hrs. A digest of the protocol: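 Male Kunming mice, hyperuricemia induced by intragastric xanthine plus subcutaneous potassium oxonate (0.2 mL each). […] Groups: normal vehicle, untreated model, active control, test. Serum uric acid measured. Decrease ratio = (model SUA − compound SUA)/(model SUA − vehicle SUA).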
Take `CCOC(=O)C(C)Sc1nc2cccnc2n1-c1c(C)cc(C)cc1C` (stereo not drawn): the Activity is 22.34%.
For the molecule `N#Cc1ccc(-n2c(SCCC(=O)O)nc3cnccc32)c2ccccc12`, the Activity worked out at 51.13%.
Turning to `COC(=O)CCCSc1nc2cnccc2n1-c1ccc(C#N)c2ccccc12`, the Activity came to 8.96%.
For `CCCS(=O)(=O)NC(=O)CSc1nnc(Br)n1-c1ccc(C2CC2)c2ccccc12`, the Activity amounted to 24.06%.
As for `O=C(CSc1nnc(Br)n1-c1ccc(C2CC2)c2ccccc12)NS(=O)(=O)c1ccc(Cl)s1`, the Activity is 53.44%.
Still for that read-out and setting: with `O=C(CSc1nnc(Br)n1-c1ccc(C2CC2)c2ccccc12)NS(=O)(=O)c1ccc(Cl)cc1` the figure was 76.46%; with `CCOC(=O)CSc1nc2cnccc2n1-c1ccc(C2CC2)c2ccccc12`, 40.79%.
The same measure, in the same setting: the value for `Cc1cc(C)c(-n2c(SCCCC(=O)O)nc3cccnc32)c(C)c1` was 13.05%; that for `CC(C)S(=O)(=O)NC(=O)CSc1nnc(Br)n1-c1ccc(C2CC2)c2ccccc12` was 11.99%.
As to `COC(=O)CCSc1nc2ncccc2n1-c1ccc(C#N)c2ccccc12`, the Activity was found to be 5.12%.
Same read-out and setting: with `N#Cc1ccc(-n2c(SCCCC(=O)O)nc3ncccc32)c2ccccc12` the figure was 20.3%; with `COC(=O)C(C)Sc1nc2ncccc2n1-c1ccc(C#N)c2ccccc12` (stereo not drawn), 13%; with `CCOC(=O)CCCSc1nc2cnccc2n1-c1ccc(C2CC2)c2ccccc12`, 47.37%.
As for `CCOC(=O)C(C)(C)Sc1nc2cccnc2n1-c1ccc(C2CC2)c2ccccc12`, the Activity was determined as 2.61%.
With `CCOC(=O)CCCSc1nc2cccnc2n1-c1ccc(C2CC2)c2ccccc12`, the Activity is listed as 23.73%.
The same measure, in the same setting: with `CCOC(=O)CCCSc1nc2ncccc2n1-c1ccc(C2CC2)c2ccccc12` the figure was 33.6%; with `Cc1cc(C)c(-n2c(SCC(=O)O)nc3cccnc32)c(C)c1`, 18.26%.
The same measure, in the same setting: the value for `CCOC(=O)CSc1nc2cccnc2n1-c1ccc(C2CC2)c2ccccc12` was 41.96%.
Regarding `COC(=O)CSc1nc2ncccc2n1-c1ccc(C#N)c2ccccc12`, the Activity was found to be 9.51%.
Same read-out and setting: the value for `CC(C)(Sc1nc2cnccc2n1-c1ccc(C2CC2)c2ccccc12)C(=O)O` was 37.89%; that for `N#Cc1ccc(-n2c(SCC(=O)O)nc3cnccc32)c2ccccc12` was 59.22%; that for `CCOC(=O)CSc1nc2ncccc2n1-c1ccc(C2CC2)c2ccccc12` was 33.56%.
On the same count and under the same terms, the value for `O=C(O)CCCSc1nc2ncccc2n1-c1ccc(C2CC2)c2ccccc12` was 35.39%.
The same measure, in the same setting: the value for `CCOC(=O)C1(Sc2nc3ncccc3n2-c2ccc(C3CC3)c3ccccc23)CCC1` was 47.9%.
On to `COC(=O)CCCSc1nc2ncccc2n1-c1ccc(C#N)c2ccccc12`, for which the Activity is on record as 7.17%.
Same read-out and setting: the value for `Cc1cc(C)c(-n2c(SC(C)C(=O)O)nc3cccnc32)c(C)c1` (stereo not drawn) was 37.04%; that for `O=C(O)CSc1nc2cccnc2n1-c1cccc2ccccc12` was 2.25%.
Still for that read-out and setting: with `O=C(O)CCCSc1nc2cccnc2n1-c1ccc(C2CC2)c2ccccc12` the figure was 1.07%; with `CCOC(=O)C(C)Sc1nc2cnccc2n1-c1ccc(C2CC2)c2ccccc12` (stereo not drawn), 49.46%; with `O=C(CSc1nnc(Br)n1-c1ccc(C2CC2)c2ccccc12)NS(=O)(=O)c1ccc(F)cc1`, 75.17%.
On the same count and under the same terms, with `CCOC(=O)C(C)Sc1nc2cccnc2n1-c1cccc2ccccc12` (stereo not drawn) the figure was -1.84%.
For `CCOC(=O)CSc1nc2cccnc2n1-c1cccc2ccccc12`, the Activity is 4.03%.
The same measure, in the same setting: with `CCOC(=O)C1(Sc2nc3ncccc3n2-c2ccc(C#N)c3ccccc23)CCC1` the figure was 34.56%.
Still for that read-out and setting: with `CCOC(=O)C(C)(C)Sc1nc2ncccc2n1-c1ccc(C2CC2)c2ccccc12` the figure was 45.58%; with `O=C(O)C1(Sc2nc3cnccc3n2-c2ccc(C3CC3)c3ccccc23)CCC1`, 72.99%; with `O=C(CSc1nnc(Br)n1-c1ccc(C2CC2)c2ccccc12)NS(=O)(=O)c1ccccc1`, 64.65%.
The same measure, in the same setting: the value for `CC(C)(Sc1nc2ncccc2n1-c1ccc(C#N)c2ccccc12)C(=O)O` was 3.67%; that for `CCOC(=O)C(C)(C)Sc1nc2ncccc2n1-c1ccc(C#N)c2ccccc12` was 12.71%; that for `CCOC(=O)C1(Sc2nc3cnccc3n2-c2ccc(C3CC3)c3ccccc23)CCC1` was 41.35%.
Turning to `CC(Sc1nc2cnccc2n1-c1ccc(C#N)c2ccccc12)C(=O)O` (stereo not drawn), the Activity turned out to be 27.84%.
`CS(=O)(=O)NC(=O)CSc1nnc(Br)n1-c1ccc(C2CC2)c2ccccc12`: the Activity was 81.53%.
Turning to `CCOC(=O)C1(Sc2nc3cnccc3n2-c2ccc(C#N)c3ccccc23)CCC1`, the Activity is 14.44%.
Turning to `CCc1oc2ccccc2c1C(=O)c1cc(Br)c(O)c(Br)c1` [BENZBROMARONE], the Activity amounted to 36%.
For `O=C(CSc1nnc(Br)n1-c1ccc(C2CC2)c2ccccc12)NS(=O)(=O)c1cccs1`, the Activity is 63.94%.
Still for that read-out and setting: with `CCOC(=O)C(C)Sc1nc2cccnc2n1-c1ccc(C2CC2)c2ccccc12` (stereo not drawn) the figure was 40.34%.
On the same count and under the same terms, with `N#Cc1ccc(-n2c(SCCCC(=O)O)nc3cnccc32)c2ccccc12` the figure was 11.19%.
`O=C(CSc1nnc(Br)n1-c1ccc(C2CC2)c2ccccc12)NS(=O)(=O)C1CC1`: the Activity came out at 17.54%.
On the same count and under the same terms, with `CCS(=O)(=O)NC(=O)CSc1nnc(Br)n1-c1ccc(C2CC2)c2ccccc12` the figure was 11.04%; with `N#Cc1ccc(-n2c(SCC(=O)O)nc3ncccc32)c2ccccc12`, 51.91%; with `O=C(O)CCCSc1nc2cnccc2n1-c1ccc(C2CC2)c2ccccc12`, 56.26%.
Still for that read-out and setting: with `CCOC(=O)C(C)(C)Sc1nc2cnccc2n1-c1ccc(C2CC2)c2ccccc12` the figure was 68.65%; with `CC(C)(Sc1nc2ncccc2n1-c1ccc(C2CC2)c2ccccc12)C(=O)O`, 11.47%; with `CCOC(=O)C(C)(C)Sc1nc2cccnc2n1-c1c(C)cc(C)cc1C`, 41.56%.
Take `CC(C)(Sc1nc2cccnc2n1-c1ccc(C2CC2)c2ccccc12)C(=O)O`: the Activity is -0.83%.
Consider `COC(=O)C(C)Sc1nc2cnccc2n1-c1ccc(C#N)c2ccccc12` (stereo not drawn), for which the Activity is recorded as 17.9%.
In the case of `O=C(O)CSc1nc2ncccc2n1-c1ccc(C2CC2)c2ccccc12`, the Activity was 34.5%.
Same read-out and setting: the value for `O=C(CSc1nnc(Br)n1-c1ccc(C2CC2)c2ccccc12)NS(=O)(=O)c1ccc([N+](=O)[O-])cc1` was 66.71%; that for `N#Cc1ccc(-n2c(SC3(C(=O)O)CCC3)nc3ncccc32)c2ccccc12` was 60.74%; that for `CC(Sc1nc2cccnc2n1-c1cccc2ccccc12)C(=O)O` (stereo not drawn) was -1.78%.
Same read-out and setting: the value for `CC(C)(Sc1nc2cnccc2n1-c1ccc(C#N)c2ccccc12)C(=O)O` was 15.24%; that for `N#Cc1ccc(-n2c(SCCC(=O)O)nc3ncccc32)c2ccccc12` was 71.62%.
The same measure, in the same setting: the value for `COC(=O)CCSc1nc2cnccc2n1-c1ccc(C#N)c2ccccc12` was 11.47%; that for `CC(C)(C)c1ccc(S(=O)(=O)NC(=O)CSc2nnc(Br)n2-c2ccc(C3CC3)c3ccccc23)cc1` was 15.1%.
`CC(C)(Sc1nc2cccnc2n1-c1cccc2ccccc12)C(=O)O`: the Activity is 0.32%.
`CCOC(=O)CCCSc1nc2cccnc2n1-c1cccc2ccccc12`: the Activity came to 37.38%.
For `CC(C)(C)S(=O)(=O)NC(=O)CSc1nnc(Br)n1-c1ccc(C2CC2)c2ccccc12`, the Activity amounted to 5.94%.
The same measure, in the same setting: the value for `COC(=O)CSc1nc2cnccc2n1-c1ccc(C#N)c2ccccc12` was 14.54%; that for `Cc1ccc(S(=O)(=O)NC(=O)CSc2nnc(Br)n2-c2ccc(C3CC3)c3ccccc23)cc1` was 79.41%.
For the molecule `COC(=O)C(C)(C)Sc1nc2cnccc2n1-c1ccc(C#N)c2ccccc12`, the Activity is listed as 9.09%.
On the same count and under the same terms, with `O=C(O)CSc1nc2cnccc2n1-c1ccc(C2CC2)c2ccccc12` the figure was 42.17%; with `CCOC(=O)CCCSc1nc2cccnc2n1-c1c(C)cc(C)cc1C`, 11.19%; with `CCOC(=O)C(C)(C)Sc1nc2cccnc2n1-c1cccc2ccccc12`, 8.54%.
Turning to `N#Cc1ccc(-n2c(SC3(C(=O)O)CCC3)nc3cnccc32)c2ccccc12`, the Activity was 27.36%.
The same measure, in the same setting: the value for `Cc1cc(C)c(-n2c(SC(C)(C)C(=O)O)nc3cccnc32)c(C)c1` was -4.96%.
Still for that read-out and setting: the value for `O=C(O)CSc1nc2cccnc2n1-c1ccc(C2CC2)c2ccccc12` was 43.69%.

The assay is the same for the next values; noted with them: time 9 hrs, 2 mg/kg.
For `C[C@H](Sc1nc2ncccc2n1-c1ccc(C2CC2)c2ccccc12)C(=O)O` (stereo in doubt; 44a), the Activity was found to be 12.87%.
On the same count and under the same terms, with `C[C@@H](Sc1nc2ncccc2n1-c1ccc(C2CC2)c2ccccc12)C(=O)O` (stereo in doubt; 44d) the figure was 98.04%; with `C[C@H](Sc1nc2cnccc2n1-c1ccc(C2CC2)c2ccccc12)C(=O)O` (stereo in doubt; 54a), 58.08%; with `C[C@@H](Sc1nc2cnccc2n1-c1ccc(C2CC2)c2ccccc12)C(=O)O` (stereo in doubt; 54d), 57.89%.
Regarding `C[C@H](Sc1nc2ncccc2n1-c1ccc(C2CC2)c2ccccc12)C(=O)O` (stereo in doubt; 44c), the Activity worked out at 31.02%.
The same measure, in the same setting: the value for `C[C@H](Sc1nc2cnccc2n1-c1ccc(C2CC2)c2ccccc12)C(=O)O` (stereo in doubt; 54c) was 93.54%; that for `C[C@@H](Sc1nc2cnccc2n1-c1ccc(C2CC2)c2ccccc12)C(=O)O` (stereo in doubt; 54b) was 32.44%; that for `C[C@@H](Sc1nc2ncccc2n1-c1ccc(C2CC2)c2ccccc12)C(=O)O` (stereo in doubt; 44b) was 40.58%.
